{"data": "Results collected from several papers", "TYK2": "Non-receptor tyrosine-protein kinase TYK2 (TYK2, Homo sapiens, UniProt P29597)", "TYK2 JH1": "Non-receptor tyrosine-protein kinase TYK2, JH1 (TYK2, Homo sapiens, UniProt P29597)", "TYK2 JH2": "Non-receptor tyrosine-protein kinase TYK2, JH2 (TYK2, Homo sapiens, UniProt P29597)", "note": "Lines come from different studies, so protocols differ."}
{"Structure (SMILES)": "O=C(Nc1cnn(-c2csc(C(=O)NC3COC3)c2)c1)Nc1ccccc1Cl", "target": "TYK2", "assay": "enzyme activity, inhibitor", "conditions": "5 µM", "measurement": "remaining activity", "value": "95.9%"}
{"Structure (SMILES)": "CCCS(=O)(=O)Nc1ccc(F)c(C(=O)c2c[nH]c3ncc(-c4ccc(Cl)cc4)cc23)c1F", "target": "TYK2", "assay": "enzyme activity, inhibitor", "conditions": "1 µM", "measurement": "inhibition", "value": "< 10%"}
{"Structure (SMILES)": "c1cnn2ncc(-c3ccnc(N4CCC45COC5)n3)c2c1", "target": "TYK2 JH1", "assay": "cell-free assay", "conditions": "1 µM", "measurement": "remaining signal", "value": "64%"}
{"Structure (SMILES)": "COCCOc1nc(-c2ccc(Cl)nc2)nc2c1CN(C(=O)c1ncn3ccccc13)CC2", "target": "TYK2 JH1", "assay": "cell-free assay, competition with immobilised ligand", "conditions": "0.1 µM", "measurement": "remaining binding", "value": "100%"}
{"Structure (SMILES)": "C[C@H]1CCN(c2nccc(-c3cnn4ncccc34)n2)C1", "target": "TYK2 JH1", "assay": "cell-free assay", "conditions": "1 µM", "measurement": "remaining signal", "value": "63%"}
{"Structure (SMILES)": "Nc1nc(Nc2ccc(S(N)(=O)=O)cc2)nn1C(=O)c1c(F)cccc1F", "target": "TYK2", "assay": "cell-free assay", "conditions": "0.5 µM", "measurement": "remaining signal", "value": "0.878%"}
{"Structure (SMILES)": "O=C(Nc1cnn(-c2csc(C(=O)NC3COC3)c2)c1)Nc1c(F)cccc1Cl", "target": "TYK2", "assay": "enzyme activity, inhibitor", "conditions": "5 µM", "measurement": "remaining activity", "value": "89.3%"}
{"Structure (SMILES)": "CN(c1nccc(-c2cnn3ncccc23)n1)C1CC1", "target": "TYK2", "assay": "binding", "conditions": "1 µM", "measurement": "remaining binding", "value": "100%"}
{"Structure (SMILES)": "CCOCCn1cc(C(=O)Nc2ccc(-n3nc(-c4cccnc4)cc3C(F)(F)F)cn2)ccc1=O", "target": "TYK2 JH1", "assay": "cell-free assay, competition with immobilised ligand", "conditions": "1 µM", "measurement": "remaining binding", "value": "100%"}
{"Structure (SMILES)": "F[C@@H]1CCN(c2nccc(-c3cnn4ncccc34)n2)C1", "target": "TYK2 JH1", "assay": "cell-free assay, competition with immobilised ligand", "conditions": "1 µM", "measurement": "remaining binding", "value": "100%"}
{"Structure (SMILES)": "Cc1cnc(NC2CCOCC2)nc1-n1cnc(C(=O)NC(CN)c2cc(F)cc(Cl)c2)c1 (stereo not shown)", "target": "TYK2", "assay": "enzyme activity, inhibitor, radiometric", "conditions": "1 µM", "measurement": "remaining activity", "value": "96%"}
{"Structure (SMILES)": "CNC(=O)c1cc(Oc2ccc(NC(=O)Nc3ccc(Cl)c(C(F)(F)F)c3)cc2)ccn1", "target": "TYK2", "assay": "cell-free assay", "conditions": "0.5 µM", "measurement": "remaining signal", "value": "98.9%"}
{"Structure (SMILES)": "CC(=O)N1CCC(c2ccc(C(=O)NC3=NCCN3)cc2C(F)(F)F)CC1", "target": "TYK2 JH1", "assay": "cell-free assay, competition with immobilised ligand", "conditions": "1 µM", "measurement": "remaining binding", "value": "100%"}
{"Structure (SMILES)": "Nc1ncnc2occ(-c3ccc(NC(=O)Nc4cc(C(F)(F)F)ccc4F)cc3)c12", "target": "TYK2 JH2", "assay": "cell-free assay, inhibitor", "conditions": "20 µM", "measurement": "remaining signal", "value": "100%"}
{"Structure (SMILES)": "CC(C)(C)c1nc2c(s1)c1nc(N)ncc1c1ccc(NS(=O)(=O)c3c(F)cccc3F)c(F)c12", "target": "TYK2", "assay": "enzyme activity, inhibitor, radiometric", "conditions": "1 µM", "measurement": "remaining activity", "value": "92%"}
{"Structure (SMILES)": "COc1cc(Cl)c(C(=O)N[C@@H](CN[C@H]2CC[C@@H](N)CC2)Cc2ccc(C#N)cc2)cc1-c1ccc(CN[C@H](C)c2ccc(C)cc2)o1", "target": "TYK2", "assay": "enzyme activity, inhibitor", "conditions": "1 µM", "measurement": "remaining activity", "value": "105%"}
{"Structure (SMILES)": "O=C(CSc1nc2nccnc2c(=O)n1CCc1ccccc1)Nc1nccs1", "target": "TYK2", "assay": "enzyme activity, inhibitor", "conditions": "10 µM", "measurement": "inhibition", "value": "5%"}
{"Structure (SMILES)": "CN([C@@H]1CCc2c(CC(=O)O)c3ccccc3n2C1)S(=O)(=O)c1ccc(F)cc1", "target": "TYK2 JH1", "assay": "cell-free assay, competition with immobilised ligand", "conditions": "1 µM", "measurement": "remaining binding", "value": "100%"}
{"Structure (SMILES)": "CC/C(=N\\NC(=O)NCc1cccc(O)c1)c1ccc(O)c(C)c1O", "target": "TYK2", "assay": "enzyme activity, inhibitor", "conditions": "0.1 µM", "measurement": "inhibition", "value": "7.2%"}
{"Structure (SMILES)": "O=C1NC(=O)c2cc(Nc3ccc(F)cc3)c(Nc3ccc(F)cc3)cc21", "target": "TYK2", "assay": "cell-free assay", "conditions": "0.5 µM", "measurement": "remaining signal", "value": "80.6%"}
{"Structure (SMILES)": "CN(C)C(=O)Cn1cc(-c2nc(C3(c4ccc(-c5cnc(N)nc5)cc4)CC3)no2)cn1", "target": "TYK2 JH2", "assay": "cell-free assay, competition with immobilised ligand", "conditions": "1 µM", "measurement": "remaining binding", "value": "90%"}
{"Structure (SMILES)": "N[C@@H]1CCN(c2nccc(-c3cnn4ncccc34)n2)C1", "target": "TYK2", "assay": "binding", "conditions": "1 µM", "measurement": "remaining binding", "value": "100%"}
{"Structure (SMILES)": "Cc1c(C(=O)O)cc(-c2ccc(C3CCNCC3)cc2)c2ccc(-c3ccc(C(F)(F)F)cc3)cc12", "target": "TYK2 JH1", "assay": "binding, competition with immobilised ligand", "conditions": "1 µM", "measurement": "remaining binding", "value": "100%"}
{"Structure (SMILES)": "COc1cc2ncnc(Nc3ccc(Oc4ccccc4)c(C)c3C)c2cc1OC", "target": "TYK2", "assay": "enzyme activity, inhibitor", "conditions": "1 µM", "measurement": "inhibition", "value": "-2%"}
{"Structure (SMILES)": "CS(=O)(=O)NCC[C@H](NC(=O)c1cncc2c1cnn2-c1ccc(F)cc1)c1ccnc(S(C)(=O)=O)c1", "target": "TYK2 JH1", "assay": "cell-free assay, competition with immobilised ligand", "conditions": "1 µM", "measurement": "remaining binding", "value": "100%"}
{"Structure (SMILES)": "CC1CCCN1c1nccc(-c2cnn3ncccc23)n1 (stereo not shown)", "target": "TYK2", "assay": "binding", "conditions": "1 µM", "measurement": "remaining binding", "value": "87%"}
{"Structure (SMILES)": "O=C1CCc2cc(Nc3cc(OC4CCOCC4)c([N+](=O)[O-])cc3Cl)ccc2N1", "target": "TYK2 JH2", "assay": "cell-free assay, competition with immobilised ligand", "conditions": "1 µM", "measurement": "remaining binding", "value": "94%"}
{"Structure (SMILES)": "CN1CC(Oc2cnc(C#N)cc2-c2ccn3nc(NC(=O)C4CC4)cc3c2)C1", "target": "TYK2", "assay": "enzyme activity, inhibitor", "conditions": "1 µM", "measurement": "inhibition", "value": "-10%"}
